In ChEMBL document CHEMBL1828535, “Synthesis and in vitro activity of novel N-3 acylated TSAO-T compounds against HIV-1 and HCV” (Eur J Med Chem, 2011):
Calls of active or inactive are those of the source. No cut-off for these calls is given here.

How the values were obtained:
Hepatitis C virus = assay: Antiviral activity against HCV2a JFH1 infected in human Huh7 cells assessed as inhibition of viral replication after 72 hrs by luciferase reporter gene assay; assay type: functional, organism-based, Hepacivirus hominis; conditions: JFH-1, Huh-7, 72 h
[1] = test system: Human immunodeficiency virus 1; assay: Antiviral activity against HIV1 3B infected in human CEM cells assessed as inhibition of virus-induced cytopathicity after 4 days; assay type: functional, organism-based; conditions: Human immunodeficiency virus 1, 3B, CCRF-CEM, 96 h
Method in brief: (§1)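 CEM cells at 4 x 10⁶/mL infected with HIV-1 IIIB or HIV-2 ROD at ~100 CCID₅₀ per mL of cell suspension; compound present; syncytia formation scored microscopically after 4 days; EC₅₀ = concentration inhibiting virus-induced cytopathicity by 50%.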

[2] = Cytotoxicity against human CEM cells after 4 days; assay type: cell-based; conditions: CEM (CCRF-CEM) cells
Method in brief: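 CC₅₀ taken as concentration inhibiting CEM cell proliferation by 50%.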

[3] = Cytotoxicity against human HuH7 cells after 72 hrs; assay type: cell-based, Huh-7
[4] = test system: Human immunodeficiency virus 2; assay: Antiviral activity against HIV2 ROD infected in human CEM cells assessed as inhibition of virus-induced cytopathicity after 4 days; assay type: functional, organism-based; conditions: Human immunodeficiency virus 2, ISOLATE ROD, CCRF-CEM, 96 h; method in brief: as §1
[5] = Chemical stability of the compound in phosphate buffered saline assessed as compound degradation after 72 hrs; assay type: physicochemical; conditions: buffer
Method in brief: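 Compound held in PBS at 37 °C for 72 h; degradation judged by comparing LCMS spectra before and after incubation.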

[6] = test system: Human immunodeficiency virus 1; assay: Antiviral activity against HIV1 harboring reverse transcriptase E138K mutant infected in human CEM cells assessed as inhibition of virus-induced cytopathicity after 4 days; assay type: functional, organism-based; conditions: CCRF-CEM
Method in brief: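 CEM cells at 4 x 10⁶ cells/mL infected with HIV-1/E138K (RT mutant strain selected under TSAO-m³T) at about 100 CCID₅₀ per mL of cell suspension. Syncytia formation scored microscopically after 4 days. EC₅₀ taken as the concentration inhibiting virus-induced cytopathicity by 50%.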

SMILES: COC(=O)n1c(=O)c(C)cn([C@@H]2O[C@H](CO[Si](C)(C)C(C)(C)C)[C@@]3(OS(=O)(=O)C=C3N)[C@H]2O[Si](C)(C)C(C)(C)C)c1=O
- EC50 (Hepatitis C virus): > 100 µM
- EC50 [1]: 0.07 µM
- CC50 at 96 h [2]: > 100 µM
- CC50 at 72 h [3]: > 100 µM
- EC50 [4]: ≥ 100 µM
- Stability [5]: Stable
- inhibition [6]: inactive

SMILES: Cc1cn([C@@H]2O[C@H](CO[Si](C)(C)C(C)(C)C)[C@@]3(OS(=O)(=O)C=C3N)[C@H]2O[Si](C)(C)C(C)(C)C)c(=O)[nH]c1=O
- EC50 (Hepatitis C virus): 14 µM
- CC50 at 96 h [2]: 12 µM
- CC50 at 72 h [3]: > 100 µM
- EC50 [4]: > 20 µM
- inhibition [6]: inactive

SMILES: Cc1cn([C@@H]2O[C@H](CO[Si](C)(C)C(C)(C)C)[C@@]3(OS(=O)(=O)C=C3N)[C@H]2O[Si](C)(C)C(C)(C)C)c(=O)n(C(=O)CCCC(=O)OC(C)(C)C)c1=O
- EC50 (Hepatitis C virus): 11 µM
- EC50 [1]: 0.033 µM
- CC50 at 96 h [2]: 11 µM
- CC50 at 72 h [3]: > 100 µM
- EC50 [4]: ≥ 4 µM
- Stability [5]: Stable
- inhibition [6]: inactive

SMILES: COC(=O)CCCC(=O)n1c(=O)c(C)cn([C@@H]2O[C@H](CO[Si](C)(C)C(C)(C)C)[C@@]3(OS(=O)(=O)C=C3N)[C@H]2O[Si](C)(C)C(C)(C)C)c1=O
- EC50 (Hepatitis C virus): 11 µM
- EC50 [1]: 0.054 µM
- CC50 at 96 h [2]: 9.9 µM
- CC50 at 72 h [3]: > 100 µM
- EC50 [4]: ≥ 4 µM
- Stability [5]: Stable
- inhibition [6]: inactive

SMILES: Cc1cn([C@@H]2O[C@H](CO[Si](C)(C)C(C)(C)C)[C@@]3(OS(=O)(=O)C=C3N)[C@H]2O[Si](C)(C)C(C)(C)C)c(=O)n(C(=O)CCCC(N)=O)c1=O
- EC50 (Hepatitis C virus): 9 µM
- EC50 [1]: 0.038 µM
- CC50 at 96 h [2]: 8.7 µM
- CC50 at 72 h [3]: > 100 µM
- EC50 [4]: ≥ 4 µM
- Stability [5]: Stable
- inhibition [6]: inactive

SMILES: Cc1cn([C@@H]2O[C@H](CO[Si](C)(C)C(C)(C)C)[C@@]3(OS(=O)(=O)C=C3N)[C@H]2O[Si](C)(C)C(C)(C)C)c(=O)n(C(=O)C2CC2)c1=O
- EC50 (Hepatitis C virus): 8.5 µM
- EC50 [1]: 0.042 µM
- CC50 at 96 h [2]: 11 µM
- CC50 at 72 h [3]: > 100 µM
- EC50 [4]: ≥ 4 µM
- Stability [5]: Stable
- inhibition [6]: inactive

SMILES: Cc1cn([C@@H]2O[C@H](CO[Si](C)(C)C(C)(C)C)[C@@]3(OS(=O)(=O)C=C3N)[C@H]2O[Si](C)(C)C(C)(C)C)c(=O)n(C(=O)OC(C)(C)C)c1=O
- CC50 at 96 h [2]: 26 µM
- inhibition [6]: inactive

SMILES: Cc1cn([C@@H]2O[C@H](CO[Si](C)(C)C(C)(C)C)[C@@]3(OS(=O)(=O)C=C3N)[C@H]2O[Si](C)(C)C(C)(C)C)c(=O)n(C(=O)CCCC(=O)N(C)C)c1=O
- EC50 (Hepatitis C virus): 4.4 µM
- EC50 [1]: 0.032 µM
- CC50 at 96 h [2]: 9.5 µM
- CC50 at 72 h [3]: > 100 µM
- EC50 [4]: ≥ 4 µM
- Stability [5]: Stable
- inhibition [6]: inactive

SMILES: Cc1cn([C@@H]2O[C@H](CO[Si](C)(C)C(C)(C)C)[C@@]3(OS(=O)(=O)C=C3N)[C@H]2O[Si](C)(C)C(C)(C)C)c(=O)n(C(=O)c2ccccc2)c1=O
- EC50 (Hepatitis C virus): 9.8 µM
- EC50 [1]: 0.049 µM
- CC50 at 96 h [2]: 54 µM
- CC50 at 72 h [3]: > 100 µM
- EC50 [4]: ≥ 4 µM
- Stability [5]: Stable
- inhibition [6]: inactive

SMILES: CNC(=O)CCCC(=O)n1c(=O)c(C)cn([C@@H]2O[C@H](CO[Si](C)(C)C(C)(C)C)[C@@]3(OS(=O)(=O)C=C3N)[C@H]2O[Si](C)(C)C(C)(C)C)c1=O
- EC50 (Hepatitis C virus): 12 µM
- EC50 [1]: 0.059 µM
- CC50 at 96 h [2]: 9.1 µM
- CC50 at 72 h [3]: > 100 µM
- EC50 [4]: ≥ 4 µM
- Stability [5]: Stable
- inhibition [6]: inactive

SMILES: Cc1cn([C@@H]2O[C@H](CO[Si](C)(C)C(C)(C)C)[C@@]3(OS(=O)(=O)C=C3N)[C@H]2O[Si](C)(C)C(C)(C)C)c(=O)n(C(=O)CCCC(=O)NCc2ccccc2)c1=O
- EC50 (Hepatitis C virus): 7.6 µM
- EC50 [1]: 0.052 µM
- CC50 at 96 h [2]: 8.8 µM
- CC50 at 72 h [3]: > 100 µM
- EC50 [4]: ≥ 4 µM
- Stability [5]: Stable
- inhibition [6]: inactive

SMILES: C[C@@]1(O)[C@H](O)[C@@H](CO)O[C@H]1n1ccc(N)nc1=O
- EC50 (Hepatitis C virus): 2.4 µM
- CC50 at 72 h [3]: > 33 µM
- inhibition [6]: inactive

SMILES: Cc1cn([C@@H]2O[C@H](CO[Si](C)(C)C(C)(C)C)[C@@]3(OS(=O)(=O)C=C3N)[C@H]2O[Si](C)(C)C(C)(C)C)c(=O)n(C)c1=O
- EC50 (Hepatitis C virus): > 100 µM
- EC50 [1]: 0.037 µM
- CC50 at 96 h [2]: 115 µM
- CC50 at 72 h [3]: > 100 µM
- EC50 [4]: > 250 µM
- inhibition [6]: inactive

SMILES: COC(=O)c1cccc(C(=O)n2c(=O)c(C)cn([C@@H]3O[C@H](CO[Si](C)(C)C(C)(C)C)[C@@]4(OS(=O)(=O)C=C4N)[C@H]3O[Si](C)(C)C(C)(C)C)c2=O)c1
- EC50 (Hepatitis C virus): 8.2 µM
- EC50 [1]: 0.041 µM
- CC50 at 96 h [2]: 14 µM
- CC50 at 72 h [3]: > 100 µM
- EC50 [4]: ≥ 4 µM
- Stability [5]: Stable
- inhibition [6]: inactive

SMILES: Cc1cn([C@@H]2O[C@H](CO[Si](C)(C)C(C)(C)C)[C@@]3(OS(=O)(=O)C=C3N)[C@H]2O[Si](C)(C)C(C)(C)C)c(=O)n(C(=O)CCCC(=O)OCc2ccccc2)c1=O
- EC50 (Hepatitis C virus): 10 µM
- EC50 [1]: 0.04 µM
- CC50 at 96 h [2]: 9.2 µM
- CC50 at 72 h [3]: > 100 µM
- EC50 [4]: ≥ 4 µM
- Stability [5]: Stable
- inhibition [6]: inactive

SMILES: Cc1cn([C@@H]2O[C@H](CO[Si](C)(C)C(C)(C)C)[C@@]3(OS(=O)(=O)C=C3N)[C@H]2O[Si](C)(C)C(C)(C)C)c(=O)n(C(=O)CCCBr)c1=O
- EC50 (Hepatitis C virus): 43 µM
- EC50 [1]: 0.052 µM
- CC50 at 96 h [2]: 11 µM
- CC50 at 72 h [3]: > 100 µM
- EC50 [4]: ≥ 4 µM
- Stability [5]: Stable
- inhibition [6]: inactive

SMILES: CNC(=O)CCCCn1c(=O)c(C)cn([C@@H]2O[C@H](CO[Si](C)(C)C(C)(C)C)[C@@]3(OS(=O)(=O)C=C3N)[C@H]2O[Si](C)(C)C(C)(C)C)c1=O
- CC50 at 96 h [2]: 10 µM
- EC50 [4]: > 10 µM
- inhibition [6]: inactive

SMILES: CSC(=O)CCCC(=O)n1c(=O)c(C)cn([C@@H]2O[C@H](CO[Si](C)(C)C(C)(C)C)[C@@]3(OS(=O)(=O)C=C3N)[C@H]2O[Si](C)(C)C(C)(C)C)c1=O
- EC50 (Hepatitis C virus): 7 µM
- EC50 [1]: 0.037 µM
- CC50 at 96 h [2]: 9.9 µM
- CC50 at 72 h [3]: > 100 µM
- EC50 [4]: ≥ 4 µM
- Stability [5]: Stable
- inhibition [6]: inactive
